From article PMC6648324 (ACS Omega, 2019)
Values joined by “and” are separate entries in the source; they are usually repeats but may differ in a detail not shown here. Identical values can stand only once. Like-named read-outs stand apart in the source and are kept apart here.

Key:
[1] = cited from earlier work
[2] = Cyclic voltammetry in DMSO; format: physicochemical; details: 200 mV s^–1
Procedure, shortened: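 Flavone at ~2−2.5 mM in DMSO with 0.1 M n-Bu4NPF6 under Ar at 25 °C. Three-electrode cell: polished glassy carbon disk (0.07 cm2) working electrode, Pt wire counter, KCl(3 M)/Ag/AgCl reference (+210 mV vs NHE). Sweep rates 50 mV s−1 to 6 V s−1; peak potentials read at 200 mV s−1. E1/2 taken from the […] reduction wave.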

[3] = UV–vis absorption spectrophotometric titrations versus pH; format: physicochemical; details: CH3OH/H2O (80/20 w/w); I = 0.1 M (NEt4ClO4); T = 25.0(2) °C
Procedure, shortened: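 Flavone at 10−5−10−4 M in CH3OH/H2O was acidified, then titrated with base over 2 < pH < 12, with full equilibration after each addition. Spectra taken through a quartz immersion probe (l = 1 cm). Specfit analysis gave the 6-OH protonation constants and the spectra of the protonated species.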

[4] = Spectrophotometric titrations with FeNTA at pH 7.4; format: physicochemical; details: CH3OH/H2O (80/20 w/w), pH = 7.4 (HEPES), I = 0.1 M, 25.0(2) °C, nc = no complexation
Procedure, shortened: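 FeNTA made fresh from Fe(III) and solid NTA (~1:1, slight NTA excess) with a few drops of HClO4, then brought to pH 7.4 with 0.1 M HEPES. Flavone (stock ~10−5 M range) in 0.1 M HEPES pH 7.4 CH3OH/H2O was titrated with FeNTA. UV-vis spectra recorded at 25.0(2) °C, l = 1 cm. Constants fitted with Specfit. Ternary complexes checked by negative-mode ESI-MS.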

[5] = Diffusion-ordered spectroscopy NMR; format: physicochemical
[6] = Stability of the flavone toward oxidation during the kinetic measurements; format: physicochemical; details: acidic conditions; CH3OH/H2O (80/20 w/w)
[7] = CH3OH/H2O (80/20 w/w); I = 0.1 M (NEt4ClO4); 25.0(2) °C; [H^+] = 10^–2 M; cited from earlier work

SMILES	E1/2 of the quasireversible signal (carbonyl) [2]	log K*L·FeNTA (3σ), stability constant of the ferric NTA complex [4]	log K*FFe, conditional stability constant of the ferric complex [7]	other results
O=c1cc(-c2ccccc2)oc2cccc(O)c12 [5-OH-flavone]	–	–	–	pKa (5-OH) ([1]; CH3OH/water 1/1 w/w): 11.34; pKa (5-OH) ([1]; dioxane/water 1/1 w/w): 11.44
O=c1cc(-c2ccccc2)oc2ccccc12 [F, 2-phenyl-chromone, reference compound]	−1.59 V/KCl(3 M)/Ag/AgCl	–	–	–
COc1ccc(-c2cc(=O)c3c(O)c(O)c(OC)cc3o2)cc1 [FOMe, ladanein]	−1.93 V/KCl(3 M)/Ag/AgCl	4.7(4)	6.0(3)	log K^h (±σ), protonation constant (6-OH group) [3]: 10.33(5); log K*L·FeNTA (3σ), stability constant of the ferric NTA complex ([4]; listed as FOMe/ladanein): 4.7(4) and 4.9(6); D0, diffusion coefficient [5]: 2.34 × 10^–6 cm^2 s^–1; stability of the free ligand in the absence of Fe(III) [6]: remained unaltered over a long period
O=c1cc(-c2ccc(O)cc2)oc2cc(O)cc(O)c12 [apigenin]	–	–	5.5(1)	–
COc1ccc(-c2cc(=O)c3c(O)c(OC)c(OC)cc3o2)cc1 [salvigenin, reference compound]	–	5.8(7)	5.8(2)	–
